Measurements published in ChEMBL document CHEMBL1133721, “Antitumor polycyclic acridines. 7. Synthesis and biological properties of DNA affinic tetra- and pentacyclic acridines” (J Med Chem, 2000).

Legend:
Type in all cases: functional, cell-based
Conditions in all cases: Homo sapiens
NCI-H226 [1] = assay: Inhibitory activity against NCI-H226 cell line using MTT assay(mutant p53)
In short: (§1)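 Cells were grown in RPMI 1640 with 2 mM L-glutamine, penicillin/streptomycin and 10% heat-inactivated FCS. Drugs were taken from 10 mM DMSO stocks. Viability was read by MTT at 0.4 mg/mL final for 4 h at 37 °C, with formazan dissolved in DMSO plus glycine buffer and read at 550 nm. IC50 is the concentration halving absorbance versus untreated controls, taken from dose-response curves.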

NCI-H358 [2] = assay: (§2) Inhibitory activity against NCI-H358 cell line using MTT assay(mutant p53); in short: as §1
F460pv8/eto = assay: Inhibitory activity against […] using MTT assay
In short: (§3)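 This is a 7-day MTT assay in RPMI 1640 with 2 mM L-glutamine, antibiotics and 10% heat-inactivated FCS. The H460pv8/eto variant was kept in 1 µM etoposide. MTT was used at 0.4 mg/mL final for 4 h at 37 °C, and formazan was dissolved in DMSO/glycine buffer and read at 550 nm. IC50 is the 50% absorbance reduction versus untreated controls, from dose-response curves.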

T47D = assay: Inhibitory activity against T47D cell line using MTT assay (ER+,mutant p53); in short: as §1
MCF7 [3] = assay: Inhibitory activity against MCF-7 wt cell line using MTT assay (ER+,pgR+,wildtype p53); in short: as §1
NCI-H322M = assay: (§4) Inhibitory activity against NCI-H322 cell line using MTT assay(mutant p53); in short: as §1
NCI-H647 = assay: Inhibitory activity against NCI-H647 cell line using MTT assay(mutant p53); in short: as §1
NCI/ADR-RES = assay: Inhibitory activity against MCF-7/adr cell line using MTT assay; in short: as §1
MCF7 [4] = assay: Inhibitory activity against MCF7wt cell line using MTT assay; in short: as §1
NCI-H460 [5] = assay: Inhibitory activity against H460pv8 cell line using MTT assay; in short: as §3
NCI-H460 [6] = assay: Inhibitory activity against NCI-H460 cell line using MTT assay; in short: as §3
MDA-MB-468 = assay: Inhibitory activity against MDA-468 cell line using MTT assay (ER-, amplified EGFR, mutant p53); in short: as §1
A549 = assay: Inhibitory activity against A549 cell line using MTT assay(Wild type p53); in short: as §1
MDA-MB-231 = assay: Inhibitory activity against MDA-231 cell line using MTT assay (ER-,EGFR+,mutant p53); in short: as §1
ZR-75-1 = assay: Inhibitory activity against ZR-75-1 cell line using MTT assay (ER+,pgr+,mutant p53); in short: as §1
SK-BR-3 = assay: Inhibitory activity against SKBR-3 cell line using MTT assay (ER-amplified erB2,mutant p53); in short: as §1
NCI-H460 [7] = assay: (§5) Inhibitory activity against NCI-H460 cell line using MTT assay(Wild type p53); in short: as §1
NCI-H358 [8] = assay: as §5
In short: (§6)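 Human NSCLC lines grown in RPMI 1640 with 2 mM L-glutamine, penicillin/streptomycin and 10% heat-inactivated FCS. Drugs were taken from 10 mM DMSO stocks. Cells were exposed for 7 days, then given MTT at 0.4 mg/mL final for 4 h at 37 °C. Formazan was dissolved in DMSO/glycine buffer and read at 550 nm. IC50 is the 50% absorbance drop versus untreated controls, read from dose-response curves.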

NCI-H226 [9] = assay: as §2; in short: as §6
NCI-H460 [10] = assay: as §4; in short: as §6

**Q.** What does the source list for c1ccc2c(c1)Nc1cccc3cc4[n+](c-2c13)CCC4?
**A.** IC50 (NCI-H226 [1]): 220 nM; IC50 (NCI-H358 [2]): 110 nM; IC50 (F460pv8/eto): 100 nM; IC50 (T47D): 160 nM; IC50 (MCF7 [3]): 150 nM; IC50 (NCI-H322M): 170 nM; IC50 (NCI-H647): 120 nM; IC50 (NCI/ADR-RES): 165 nM; IC50 (MCF7 [4]): 150 nM; IC50 (NCI-H460 [5]): 130 nM; IC50 (NCI-H460 [6]): 180 nM; IC50 (MDA-MB-468): 180 nM; IC50 (A549): 160 nM; IC50 (MDA-MB-231): 190 nM; IC50 (ZR-75-1): 170 nM; IC50 (SK-BR-3): 120 nM; IC50 (NCI-H460 [7]): 180 nM

**Q.** With c1ccc2c(c1)Nc1cccc3ccnc-2c13 as the compound, how does the IC50 (NCI-H226 [1]) read?
**A.** 2340 nM

**Q.** And the IC50 (NCI-H358 [2])?
**A.** 1420 nM

**Q.** And the IC50 (F460pv8/eto)?
**A.** 1070 nM

**Q.** What about the IC50 (T47D) of the same compound?
**A.** 2100 nM

**Q.** What about the IC50 (MCF7 [3]) of the same compound?
**A.** 830 nM

**Q.** What about the IC50 (NCI-H322M) of the same compound?
**A.** 1860 nM

**Q.** And the IC50 (NCI-H647)?
**A.** 2200 nM

**Q.** What about the IC50 (NCI-H460 [5]) of the same compound?
**A.** 1100 nM

**Q.** What about the IC50 (NCI-H460 [6]) of the same compound?
**A.** 2060 nM

**Q.** And the IC50 (MDA-MB-468)?
**A.** 1370 nM

**Q.** And the IC50 (A549)?
**A.** 2140 nM

**Q.** What about the IC50 (MDA-MB-231) of the same compound?
**A.** 1730 nM

**Q.** What about the IC50 (ZR-75-1) of the same compound?
**A.** 1550 nM

**Q.** What about the IC50 (SK-BR-3) of the same compound?
**A.** 580 nM

**Q.** And the IC50 (NCI-H460 [7])?
**A.** 2060 nM

**Q.** Which IC50 (NCI-H226 [1]) does the source give for COc1cccc2c1C(=O)c1c(O)c3c(c(O)c1C2=O)C[C@@](O)(C(=O)CO)C[C@@H]3O[C@H]1C[C@H](N)[C@H](O)[C@H](C)O1 [DOXORUBICIN] here?
**A.** 8 nM

**Q.** What about the IC50 (NCI-H358 [2]) of the same compound?
**A.** 130 nM

**Q.** And the IC50 (F460pv8/eto)?
**A.** 20 nM

**Q.** What about the IC50 (T47D) of the same compound?
**A.** 7 nM

**Q.** And the IC50 (MCF7 [3])?
**A.** 1 nM

**Q.** And the IC50 (NCI-H322M)?
**A.** 30 nM

**Q.** What about the IC50 (NCI-H647) of the same compound?
**A.** < 1 nM

**Q.** What about the IC50 (NCI-H460 [5]) of the same compound?
**A.** 4 nM

**Q.** And the IC50 (NCI-H460 [6])?
**A.** 10 nM

**Q.** And the IC50 (MDA-MB-468)?
**A.** 5 nM

**Q.** And the IC50 (A549)?
**A.** 4 nM

**Q.** What about the IC50 (MDA-MB-231) of the same compound?
**A.** 6 nM

**Q.** What about the IC50 (ZR-75-1) of the same compound?
**A.** 9 nM

**Q.** And the IC50 (SK-BR-3)?
**A.** 20 nM

**Q.** And the IC50 (NCI-H460 [7])?
**A.** 10 nM

**Q.** O=[N+]([O-])c1ccc2c(c1)Nc1c3ccccc3nc3cccc-2c13 was tested. Which IC50 (NCI-H226 [1]) did it give?
**A.** > 10000 nM

**Q.** What about the IC50 (NCI-H358 [8]) of the same compound?
**A.** > 10 µM

**Q.** And the IC50 (T47D)?
**A.** > 10000 nM

**Q.** And the IC50 (NCI-H226 [9])?
**A.** 9.5 µM

**Q.** What about the IC50 (MCF7 [3]) of the same compound?
**A.** 550 nM

**Q.** What about the IC50 (NCI-H647) of the same compound?
**A.** 950 nM

**Q.** And the IC50 (NCI-H460 [10])?
**A.** > 10 µM

**Q.** And the IC50 (MDA-MB-468)?
**A.** 40 nM

**Q.** What about the IC50 (A549) of the same compound?
**A.** > 10000 nM

**Q.** And the IC50 (MDA-MB-231)?
**A.** > 10000 nM

**Q.** And the IC50 (ZR-75-1)?
**A.** 30 nM

**Q.** What about the IC50 (SK-BR-3) of the same compound?
**A.** 120 nM

**Q.** Which results are given for N#CCCCc1cnc2c3c(cccc13)Nc1ccccc1-2?
**A.** IC50 (NCI-H226 [1]): 2720 nM; IC50 (NCI-H358 [2]): 2380 nM; IC50 (F460pv8/eto): 1090 nM; IC50 (T47D): 1310 nM; IC50 (MCF7 [3]): 270 nM; IC50 (NCI-H322M): 2270 nM; IC50 (NCI-H647): 2920 nM; IC50 (NCI/ADR-RES): 610 nM; IC50 (MCF7 [4]): 270 nM; IC50 (NCI-H460 [5]): 2060 nM; IC50 (NCI-H460 [6]): 2560 nM; IC50 (MDA-MB-468): 320 nM; IC50 (A549): 2570 nM; IC50 (MDA-MB-231): 960 nM; IC50 (ZR-75-1): 720 nM; IC50 (SK-BR-3): 420 nM; IC50 (NCI-H460 [7]): 2560 nM

**Q.** What does the source list for c1ccc2c(c1)Nc1c3ccccc3nc3cccc-2c13?
**A.** IC50 (NCI-H226 [1]): 750 nM; IC50 (NCI-H358 [2]): 460 nM; IC50 (F460pv8/eto): 340 nM; IC50 (T47D): 690 nM; IC50 (MCF7 [3]): 270 nM; IC50 (NCI-H322M): 490 nM; IC50 (NCI-H647): 540 nM; IC50 (NCI/ADR-RES): 630 nM; IC50 (MCF7 [4]): 270 nM; IC50 (NCI-H460 [5]): 320 nM; IC50 (NCI-H460 [6]): 520 nM; IC50 (MDA-MB-468): 90 nM; IC50 (A549): 490 nM; IC50 (MDA-MB-231): 540 nM; IC50 (ZR-75-1): 850 nM; IC50 (SK-BR-3): 150 nM; IC50 (NCI-H460 [7]): 520 nM
